# CHO parental Ca = counter-screen: ATP calcium response change in parental CHO cells | parental CHO-K1, ATP-induced calcium, Fluo-8 fluorescence | inhibition, % at 5.6 µM | hit rate 0.63% among 330,000;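 active = inhibition above that plate's mean sample inhibition plus 3 SD, cut at about 26% in these data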
#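 material = parental CHO cells | also added = ATP as calcium-mobilizing challenge | dosing = single point at 5.6 µM | detection = intracellular calcium via Fluo-8 no-wash fluorescent dye | read-out = % inhibition | benchmarks = low control ATP plus DMSO, high control DMSO only | repeats = one well per compound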
# GPR7 antagonist = blocks human GPR7 receptor signaling; P48145; GPR7-expressing cells, fluorescence antagonist assay; inhibition, % at 4.4 µM; hit rate 1.1% among 290,000; AID 1861; in the data active = inhibition above about 16%, passing the limit was not always enough;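 also: cells stimulated with the agonist NPW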
# TAAR1 agonist = agonists of human TAAR1 | CHO RD-HGA16 TAAR1, Fluo-8 calcium fluorescence; vehicle wells 0%, saturating PEA agonist 100% | activation, % at 3 µM | hit rate 0.99% among 360,000 | AID 624467;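 active = activation above the mean activation of all test compounds in the run plus 3 SD, cut at about 38% in these data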
# Target sequence (Q96RJ0 whole entry, looked up): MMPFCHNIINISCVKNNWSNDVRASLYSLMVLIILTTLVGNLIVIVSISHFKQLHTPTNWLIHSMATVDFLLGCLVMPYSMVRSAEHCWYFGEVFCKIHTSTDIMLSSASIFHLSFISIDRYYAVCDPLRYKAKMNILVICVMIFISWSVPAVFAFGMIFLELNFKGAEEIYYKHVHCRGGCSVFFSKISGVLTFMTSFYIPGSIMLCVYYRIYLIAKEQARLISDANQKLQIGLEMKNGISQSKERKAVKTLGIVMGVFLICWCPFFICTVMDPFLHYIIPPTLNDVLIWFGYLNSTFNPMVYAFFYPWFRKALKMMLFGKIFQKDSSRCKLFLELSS
#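 Assay system: CHO-derived RD-HGA16 cells with stable Gα16 and human TAAR1; timing: 17-24 h seeding, 75 min 37 °C dye, 30 min RT; read-out: % activation from peak over basal fluorescence ratio, DMSO-to-PEA scaled; measured by: kinetic Fluo-8 calcium fluorescence; benchmarks: low control DMSO, high control PEA (EC100); doses: 3 µM single concentration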
# TAAR1 antag = human TAAR1 antagonism | AID 624466 | Q96RJ0 | CHO RD-HGA16 TAAR1, Fluo-8 calcium fluorescence, antagonist | inhibition, % at 3 µM | hit rate 1.5% among 360,000;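 active = inhibition above a per-plate cutoff, the mean inhibition of test compounds on that plate plus 3 SD, cut at about 49% in these data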
#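 Test system: RD-HGA16 CHO cells with stable hTAAR1 and Gα16 / Probe or stimulus: EC80 β-phenethylamine stimulus / Times: seeding 17-24 h prior, 75-min 37 °C, 30-min RT dye loading / Detection: Fluo-8 calcium-sensitive fluorescence / Read-out basis: % inhibition scaled between DMSO and EC80 PEA controls / Repeats: singlicate, one well per test compound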
# OX1R antag-1 = blocks the human orexin 1 receptor; OX1R-expressing cells, FRET antagonist read-out; inhibition, % at 6.6 µM; hit rate 1.8% among 330,000; AID 485270; in the data active = inhibition mostly above about 38%, no sharp cut-off; inactive = mostly below about 40%
# OX1R antag-2 = human HCRTR1 antagonism. O43613. inhibition, % at 5 µM. hit rate 0.43% among 330,000. CHO/OX1R cells, Fluo-8 calcium fluorescence, orexin A;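 active = inhibition above its plate's threshold, mean inhibition of all tested compounds on the plate plus 3 SD, cut at about 37% in these data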
# OX1R Ca confirm = OX1R (human) antagonism, confirmed; inhibition, % at 5 µM; hit rate 38% among 1,100; CHO/OX1R cells, orexin A calcium Fluo-8 fluorescence; shares compounds with OX1R antag-2; in the data active = inhibition above about 29%
# CHO Ca counter = counter-screen: parental CHO calcium response change, triplicate | hit rate 9.3% among 1,100 | AID 492965 | inhibition, % at 5.6 µM | shares compounds with OX1R antag-2 | parental CHO-K1, ATP-induced calcium, Fluo-8 fluorescence;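 active = inhibition above a per-plate limit, the mean inhibition of that plate's test compounds plus 3 SD, cut at about 25% in these data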
# OX1R HTRF confirm = confirmation of human orexin 1 receptor antagonists, HTRF format. shares compounds with OX1R antag-1. OX1R-expressing cells, HTRF antagonist assay. inhibition, % at 6.6 µM. hit rate 49% among 1,800. AID 492964; in the data active = inhibition above about 55%;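 also: CHO cells expressing OX1R stimulated with orexin A at about EC80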
# CHO-K1 HTRF = counter-screen for OX1R antagonists: effect in parental CHO-K1 cells | shares compounds with OX1R antag-1 | inhibition, % at 6.6 µM | HTRF counterscreen | hit rate 48% among 1,800 | AID 493232; in the data active = inhibition above about 17%
# Numbers stand for hits; - = inactive; . = no result given. In the library only some 4.5% were active in any assay of this set; here they are far more common.
SMILES,CHO parental Ca,GPR7 antagonist,TAAR1 agonist,TAAR1 antag,OX1R antag-1,OX1R antag-2,OX1R Ca confirm,CHO Ca counter,OX1R HTRF confirm,CHO-K1 HTRF
O=C(Cc1n[nH]c(=O)c2ccccc12)Nc1cc(Cl)ccc1-n1cncn1,-,.,-,-,-,-,.,.,.,.
Cc1ccc2c(COC(=O)C3CSC4(C)CCC(=O)N34)cc(=O)oc2c1C (stereo unspecified),-,.,-,-,-,-,.,.,.,.
CCN(CC)S(=O)(=O)c1ccc(N2CCc3ccccc3C2)nc1,-,-,-,-,-,-,.,.,.,.
COc1cc(Cl)c(C)cc1Nc1ncccn1,-,-,-,-,82.2,-,-,-,73.9,-
CN(Cc1ccccc1)C(=O)CSc1nnc(-c2ccco2)n1-c1ccccc1,-,-,-,-,41,-,-,-,-,-
C#CCNc1cccc2c1S(=O)(=O)N[C@H](C)CO2,.,.,-,-,.,.,.,.,.,.
O=C1C(Cl)=C(NCc2cccnc2)C(=O)c2ccccc21,-,-,-,-,84,-,.,.,66,98
CN(Cc1c(C(=O)N/N=C/c2ccccc2)nnn1-c1nonc1N)c1ccccc1,-,-,-,-,71.8,57.9,36.4,-,83.0,-
CCc1sc(C(=O)Nc2cccc(-n3cnnn3)c2)cc1C,-,.,-,-,-,-,.,.,.,.
CCCCCCCCN1C(=O)[C@@H](CC(=O)N2CCCC2)C[C@@]2(C(=O)OC)C1=C[C@H](C(C)(C)C)O[C@@H]2C,.,.,-,-,.,.,.,.,.,.
Cc1cccc(C2=CC(=O)CC(C)(C)C2=O)c1,.,.,-,-,.,.,.,.,.,.
CCOC(=O)c1[nH]c2ccccc2c1NC(=O)c1ccc(Br)o1,-,-,-,-,99.3,101.1,34.2,-,89.9,-
C=Cc1ncc(OC)c2c1[nH]c1ccccc12,-,.,.,.,-,-,.,.,.,.
O=C(NCc1ccccc1)c1cccc2c(-c3cccnc3)coc12,.,.,-,-,.,.,.,.,.,.
CCN(C(=O)CO/N=C/c1ccc(OC)cc1OC)c1c(N)n(Cc2ccccc2)c(=O)[nH]c1=O,-,.,-,-,92.2,69.0,66.6,-,92.5,-
O=C(c1ccc2ccccc2c1)C1CCCN(S(=O)(=O)c2cccnc2)C1 (stereo unspecified),-,-,-,-,-,-,-,-,.,.
N#Cc1c(Nc2ccccc2)[n+]([O-])c2ccc(Cl)cc2[n+]1[O-],.,.,-,-,.,.,.,.,.,.
OCCNCc1ccc(-c2ccccc2)cc1,-,-,-,-,-,-,.,.,.,.
COc1cccc2[nH]c3c(N4CCc5ccccc5C4)ncnc3c12,-,-,.,.,-,-,.,.,.,.
COc1cc(/C=N/NC(=O)CCn2c3ccccc3c3ccccc32)ccc1O,-,-,-,-,54,75,37,-,83,-
CCOC(=O)[C@@H]1CSCCS(=O)(=O)N1C(=O)[C@H](CCSC)NC(=O)OC(C)(C)C,.,.,-,-,.,.,.,.,.,.
COc1ccc2nc(NN=Cc3cccc(C)n3)cc(C)c2c1,.,.,-,-,.,.,.,.,.,.
CCCCNC(=O)CCC(=O)NNc1nc2ccccc2c2nc(-c3ccccc3)nn12,-,-,-,-,76.9,-,33.2,-,92.2,-
O=C1Nc2ccccc2C1(O)c1ccccc1 (stereo unspecified),-,-,-,-,-,-,.,.,.,.
O=c1c2ccccc2oc2c1ccc1ccccc12,-,.,.,.,90,55,-,-,68,-
CCOc1ccccc1N(CC(=O)NCCSCc1ccco1)S(=O)(=O)c1ccccc1,-,-,-,50.1,84.3,43.1,47.0,-,80.0,-
O=C1NCC(c2ccccc2)C1C(=O)N/N=C\c1ccc(-c2cccc(Cl)c2Cl)o1 (stereo unspecified),-,-,-,-,100.7,86.7,69.2,-,86.9,-
NC(=O)c1ccc(N2CCN(c3ccccc3O)CC2)c([N+](=O)[O-])c1,-,-,-,-,-,-,.,.,.,.

# Screens from PubChem.
